Results published in ChEMBL document CHEMBL4665801, “Pyrazole-Based Lactate Dehydrogenase Inhibitors with Optimized Cell Activity and Pharmacokinetic Properties” (J Med Chem, 2020).
The source made the active and inactive calls. No cut-off for these calls is given here.

Assays:
[1] = Metabolic stability in rat hepatocytes; type: ADME, cell-based, Hepatocyte
[2] = Cmax in CD-1 mouse at 40 mg/kg, po and measured up to 24 hrs by LC/MS-MS analysis; type: ADME, organism-based; parameters: route oral, dose 40 mg/kg, time <=24; details: in vivo
Outline: (§1)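 Male CD1 mice, 6–8 weeks, about 20–30 g, three per cohort. Dosed PO at 40 or 50 mg/kg, or IV at 10 mg/kg for reference, in PBS with […] (pH 7–8). Dorsal metatarsal blood was taken into heparin at 15 min to 24 h (PO) or 5 min to 24 h (IV). Plasma was frozen and quantified by LC–MS/MS.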

[3] = Protein binding in mouse plasma assessed as free fraction; type: ADME, cell-free
CYP2C8 = molecular target: T1, CYP2C8 (Homo sapiens, UniProt P10632); assay: Inhibition of CYP2C8 (unknown origin) at 10 uM relative to control; type: ADME
T1 sequence (P10632 whole entry): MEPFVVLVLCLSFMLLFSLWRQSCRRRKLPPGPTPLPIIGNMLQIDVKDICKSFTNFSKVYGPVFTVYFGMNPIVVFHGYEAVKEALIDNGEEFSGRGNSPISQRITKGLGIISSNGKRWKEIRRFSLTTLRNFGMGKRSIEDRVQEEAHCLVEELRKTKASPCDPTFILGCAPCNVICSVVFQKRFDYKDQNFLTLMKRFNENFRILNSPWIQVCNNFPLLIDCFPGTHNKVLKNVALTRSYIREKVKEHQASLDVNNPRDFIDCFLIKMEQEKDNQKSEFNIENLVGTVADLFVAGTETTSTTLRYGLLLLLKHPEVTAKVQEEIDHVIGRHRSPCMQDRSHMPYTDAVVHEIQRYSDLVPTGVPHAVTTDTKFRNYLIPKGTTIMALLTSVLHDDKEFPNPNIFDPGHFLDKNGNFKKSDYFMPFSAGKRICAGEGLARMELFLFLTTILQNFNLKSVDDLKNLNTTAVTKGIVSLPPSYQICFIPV

[4] = Terminal half life in CD-1 mouse at 40 mg/kg, po and measured up to 24 hrs by LC/MS-MS analysis; type: ADME, organism-based; details: in vivo; outline: as §1
CYP2C9 = CYP2C9 (Homo sapiens, UniProt P11712); assay: Inhibition of CYP2C9 (unknown origin) at 10 uM relative to control; type: ADME
CYP2C9, sequence (P11712 whole entry): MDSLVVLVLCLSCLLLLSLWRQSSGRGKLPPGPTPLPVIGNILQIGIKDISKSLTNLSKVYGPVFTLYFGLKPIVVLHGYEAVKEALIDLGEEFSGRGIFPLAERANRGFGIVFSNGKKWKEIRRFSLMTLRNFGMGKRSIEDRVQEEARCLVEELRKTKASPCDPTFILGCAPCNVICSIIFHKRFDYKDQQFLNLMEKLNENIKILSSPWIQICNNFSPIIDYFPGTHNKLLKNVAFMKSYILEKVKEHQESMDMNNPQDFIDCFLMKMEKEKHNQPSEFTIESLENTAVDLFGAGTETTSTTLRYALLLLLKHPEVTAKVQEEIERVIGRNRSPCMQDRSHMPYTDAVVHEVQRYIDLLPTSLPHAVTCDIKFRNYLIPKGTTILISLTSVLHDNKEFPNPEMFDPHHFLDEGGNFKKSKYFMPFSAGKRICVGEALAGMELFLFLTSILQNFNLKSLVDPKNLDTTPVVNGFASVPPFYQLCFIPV

CYP2B6 = molecular target: T2, CYP2B6 (Homo sapiens, UniProt P20813); assay: Inhibition of CYP2B6 (unknown origin) at 10 uM relative to control; type: ADME
T2 sequence (P20813 whole entry): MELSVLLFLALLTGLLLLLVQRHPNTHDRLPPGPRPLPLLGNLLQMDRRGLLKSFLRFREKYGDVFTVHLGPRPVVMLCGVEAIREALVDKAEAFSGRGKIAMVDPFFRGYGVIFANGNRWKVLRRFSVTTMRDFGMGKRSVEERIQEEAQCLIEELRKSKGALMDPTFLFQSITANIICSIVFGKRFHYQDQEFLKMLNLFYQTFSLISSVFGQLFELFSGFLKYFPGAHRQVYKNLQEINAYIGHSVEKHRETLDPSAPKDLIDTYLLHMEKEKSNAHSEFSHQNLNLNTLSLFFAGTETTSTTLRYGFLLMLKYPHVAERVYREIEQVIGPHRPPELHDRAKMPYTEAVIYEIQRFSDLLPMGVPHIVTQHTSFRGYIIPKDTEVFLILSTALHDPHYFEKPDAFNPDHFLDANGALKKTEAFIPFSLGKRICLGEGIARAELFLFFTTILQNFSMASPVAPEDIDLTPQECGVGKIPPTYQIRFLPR

[5] = Oral bioavailability in CD-1 mouse at 40 mg/kg and measured up to 24 hrs by LC/MS-MS analysis; type: ADME, organism-based; details: in vivo; outline: as §1
[6] = Half life in human liver cytoplasm; type: ADME, subcellular
[7] = molecular target: T3, L-lactate dehydrogenase A chain (Homo sapiens, UniProt P00338); assay: Inhibition of LDHA in human A673 cells assessed as decrease in extracellular acidification rate at 0.5 to 5 uM preincubated for 1 hr followed by glucose/oligomycin/2-DG addition at 48 mins by seahorse XF GST based assay; type: cell-based; details: dose microM 0.5-5, time 108.0 min
Outline: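 A673 cells in DMEM with 10% FBS were plated 24 h ahead, then switched to Seahorse basic DMEM with 2 mM glutamine, pH 7.4, and held 1 h at 37 °C without CO2. ECAR was recorded after inhibitor injection at increasing concentrations. At 48 min, glucose (10 mM final), oligomycin (1 μg/mL final) and 2-DG (50 mM final) were injected in sequence.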

[8] = Half life in rat liver microsomes at 1 uM in presence of NADPH by LC-MS/MS; type: ADME, Microsome
[9] = AUC last in CD-1 mouse at 40 mg/kg, po and measured up to 24 hrs by LC/MS-MS analysis; type: ADME, organism-based; parameters: route oral, dose 40 mg/kg, time <=24; details: in vivo; outline: as §1
[10] = molecular target: T3, L-lactate dehydrogenase A chain; assay: Inhibition of recombinant human LDHA using sodium pyruvate as substrate preincubated for 5 mins followed by diaphorase/resazurin addition and measured after 20 mins by fluorescence based assay
[11] = Oral bioavailability in CD-1 mouse at 50 mg/kg and measured up to 24 hrs by LC/MS-MS analysis; type: ADME, organism-based; details: in vivo
Outline: (§2)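 Male CD1 mice, about 6–8 weeks old and 20–30 g, were dosed PO at 40 or 50 mg/kg in 0.1 M NaOH in PBS, pH 7–8.5, prepared the same day. Three mice per cohort. Dorsal metatarsal vein blood was collected into heparin at 15, 30 min and 1, 2, 4, 8, 12, 24 h. Plasma was spun at 4 °C, frozen at –75 °C and quantified by LC–MS/MS.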

Cytochrome P450 2B6 = molecular target: T4, Cytochrome P450 2B6 (Homo sapiens, UniProt P20813); assay: Inhibition of CYP2B6 (unknown origin) assessed as inhibitory concentration; type: ADME
T4 sequence (P20813 whole entry): T2 sequence (P20813 whole entry)

[12] = Cmax in CD-1 mouse at 50 mg/kg, po and measured up to 24 hrs by LC/MS-MS analysis; type: ADME, organism-based; parameters: route oral, dose 50 mg/kg, time <=24; details: in vivo; outline: as §2
Cytochrome P450 2C8 = molecular target: T5, Cytochrome P450 2C8 (Homo sapiens, UniProt P10632); assay: Inhibition of CYP2C8 (unknown origin) assessed as inhibitory concentration; type: ADME
T5 sequence (P10632 whole entry): T1 sequence (P10632 whole entry)

[13] = AUClast in CD-1 mouse at 50 mg/kg, po and measured up to 24 hrs by LC/MS-MS analysis; type: ADME, organism-based; parameters: route oral, dose 50 mg/kg, time <=24; details: in vivo; outline: as §2

Cc1ccc(C#Cc2cc(-c3nn(-c4nc(C(=O)O)cs4)c(CC4CC4)c3Cc3ccc(S(N)(=O)=O)c(F)c3)ccc2F)s1
half-life [1]: > 2.5 h
Cmax [2]: 5260 ng/mL
Fu [3]: 0.7%
inhibition at 10 µM (CYP2C8): 80%
beta t1/2 [4]: 2.78 h
inhibition at 10 µM (CYP2C9): 45%
inhibition at 10 µM (CYP2B6): 46%
F [5]: 73.8%
half-life [6]: > 2 h
inhibition [7]: Active
half-life at 1 µM [8]: > 2 h
AUClast [9]: 31390 ng·h/mL
IC50 [10]: 0.057 µM

Cc1ccc(C#Cc2cccc(-c3nn(-c4nc(C(=O)O)cs4)c(CC4CC4)c3Cc3ccc(S(N)(=O)=O)c(F)c3)c2)s1
half-life [1]: > 2.5 h
Fu [3]: 4.4%
F [11]: 64%
INH (Cytochrome P450 2B6): 14 µM
Cmax [12]: 8830 ng/mL
half-life [6]: > 2 h
inhibition [7]: Active
INH (Cytochrome P450 2C8): 7.5 µM
half-life at 1 µM [8]: > 2 h
AUClast [13]: 53540 ng·h/mL
IC50 [10]: 0.04 µM
